Measurements taken from ChEMBL document CHEMBL1687799, “Mutational analysis of flucytosine resistance in Candida glabrata” (2010).
Values after ≈ are worked out from the molar mass of the structure shown.

Experiments:
Format in all cases: functional
Nakaseomyces glabratus [1] = assay: Antimicrobial activity against 5-fluorocytosine resistant and ura3 harboring Candida glabrata 66032u assessed as lowest concentration inhibiting growth >=80% by broth microdilution method
Summary of the method: (§1)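 Broth microdilution with 5FC or 5FU in RPMI 1640 buffered with 0.165 M MOPS, pH 7.0, plus 2% dextrose, replacing the YPD of the cited protocol. Drug stocks were in 50% DMSO, and final DMSO was ≤0.5%. Plates were incubated at 35°C and read at 630 nm. MIC was the lowest concentration giving ≥80% growth inhibition relative to the drug-free control.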

Nakaseomyces glabratus [2] = assay: Antimicrobial activity against 5-fluorocytosine resistant Candida glabrata isolate TE34-78 harboring Fcr1 L136R mutant assessed as lowest concentration inhibiting growth >=80% by broth microdilution method; summary of the method: as §1
Nakaseomyces glabratus [3] = assay: Antimicrobial activity against 5-fluorocytosine resistant Candida glabrata 66032-FC5 harboring Fcy1 A15D mutant assessed as lowest concentration inhibiting growth >=80% by broth microdilution method; summary of the method: as §1
Nakaseomyces glabratus [4] = assay: Antimicrobial activity against 5-fluorocytosine resistant and ura3 harboring Candida glabrata BG14-FC8 harboring Fcy2L E238-V277dup mutant assessed as lowest concentration inhibiting growth >=80% by broth microdilution method; summary of the method: as §1
Nakaseomyces glabratus [5] = assay: Antimicrobial activity against 5-fluorocytosine resistant Candida glabrata 66032-FC4 harboring Fcy1 A15D mutant assessed as lowest concentration inhibiting growth >=80% by broth microdilution method; summary of the method: as §1
Nakaseomyces glabratus [6] = assay: Antimicrobial activity against 5-fluorocytosine resistant Candida glabrata 66032-FC2 harboring Fur1 deltaG73-V81mutant assessed as lowest concentration inhibiting growth >=80% by broth microdilution method; summary of the method: as §1
Nakaseomyces glabratus [7] = assay: Antimicrobial activity against 5-fluorocytosine resistant Candida glabrata 66032 assessed as lowest concentration inhibiting growth >=80% by broth microdilution method; summary of the method: as §1
Nakaseomyces glabratus [8] = assay: Antimicrobial activity against 5-fluorocytosine resistant and ura3 harboring Candida glabrata BG14-FC4 harboring Fcy1 E17stop mutant assessed as lowest concentration inhibiting growth >=80% by broth microdilution method; summary of the method: as §1
Nakaseomyces glabratus [9] = assay: Antimicrobial activity against 5-fluorocytosine resistant Candida glabrata 66032-FC6 harboring Fcy1 G11D mutant assessed as lowest concentration inhibiting growth >=80% by broth microdilution method; summary of the method: as §1
Nakaseomyces glabratus [10] = assay: Antimicrobial activity against 5-fluorocytosine resistant and ura3 harboring Candida glabrata 66032u-FC1 harboring Fcy2L W291stop mutant assessed as lowest concentration inhibiting growth >=80% by broth microdilution method; summary of the method: as §1
Nakaseomyces glabratus [11] = assay: Antimicrobial activity against 5-fluorocytosine resistant Candida glabrata 66032-FC1 harboring Fur1 183K mutant assessed as lowest concentration inhibiting growth >=80% by broth microdilution method; summary of the method: as §1
Nakaseomyces glabratus [12] = assay: Antimicrobial activity against 5-fluorocytosine resistant Candida glabrata isolate 20251.021 harboring Fcy1 T84L mutant assessed as lowest concentration inhibiting growth >=80% by broth microdilution method; summary of the method: as §1
Nakaseomyces glabratus [13] = assay: Antimicrobial activity against 5-fluorocytosine resistant and ura3 harboring Candida glabrata 66032u-FC6 harboring Fcy1 T92deltastop mutant assessed as lowest concentration inhibiting growth >=80% by broth microdilution method; summary of the method: as §1
Nakaseomyces glabratus [14] = assay: Antimicrobial activity against 5-fluorocytosine resistant and ura3 harboring Candida glabrata 66032u-FC3 harboring Fcy1 H59D mutant assessed as lowest concentration inhibiting growth >=80% by broth microdilution method; summary of the method: as §1
Nakaseomyces glabratus [15] = assay: Antimicrobial activity against 5-fluorocytosine resistant Candida glabrata 66032-FC3 harboring Fur1 G71V mutant assessed as lowest concentration inhibiting growth >=80% by broth microdilution method; summary of the method: as §1
Nakaseomyces glabratus [16] = assay: Antimicrobial activity against 5-fluorocytosine resistant Candida glabrata isolate 20408.055 harboring Fur1 G210D mutant assessed as lowest concentration inhibiting growth >=80% by broth microdilution method; summary of the method: as §1
Nakaseomyces glabratus [17] = assay: Antimicrobial activity against 5-fluorocytosine resistant and ura3 harboring Candida glabrata 66032u-FC10 harboring Fcy2L Q396stop mutant assessed as lowest concentration inhibiting growth >=80% by broth microdilution method; summary of the method: as §1
Nakaseomyces glabratus [18] = assay: Antimicrobial activity against 5-fluorocytosine resistant and ura3 harboring Candida glabrata 66032u-FC5 harboring Fcy2L E342stop mutant assessed as lowest concentration inhibiting growth >=80% by broth microdilution method; summary of the method: as §1
Nakaseomyces glabratus [19] = assay: Antimicrobial activity against 5-fluorocytosine resistant Candida glabrata isolate TE34-75 harboring FcY2J 1384F mutant assessed as lowest concentration inhibiting growth >=80% by broth microdilution method; summary of the method: as §1
Nakaseomyces glabratus [20] = assay: Antimicrobial activity against 5-fluorocytosine resistant and ura3 harboring Candida glabrata BG14 assessed as lowest concentration inhibiting growth >=80% by broth microdilution method; summary of the method: as §1

Nc1nc(=O)[nH]cc1F [FLUCYTOSINE]
MIC (Nakaseomyces glabratus [1]): 0.008 µg/mL (≈ 0.062 µM)
MIC (Nakaseomyces glabratus [2]): ≥ 32 µg/mL
MIC (Nakaseomyces glabratus [3]): ≥ 32 µg/mL
MIC (Nakaseomyces glabratus [4]): 1 µg/mL (≈ 7.75 µM)
MIC (Nakaseomyces glabratus [5]): ≥ 32 µg/mL
MIC (Nakaseomyces glabratus [6]): ≥ 32 µg/mL
MIC (Nakaseomyces glabratus [7]): 0.03 µg/mL (≈ 0.232 µM)
MIC (Nakaseomyces glabratus [8]): ≥ 32 µg/mL
MIC (Nakaseomyces glabratus [9]): ≥ 32 µg/mL
MIC (Nakaseomyces glabratus [10]): 1 µg/mL (≈ 7.75 µM)
MIC (Nakaseomyces glabratus [11]): ≥ 32 µg/mL
MIC (Nakaseomyces glabratus [12]): ≥ 32 µg/mL
MIC (Nakaseomyces glabratus [13]): ≥ 32 µg/mL
MIC (Nakaseomyces glabratus [14]): ≥ 32 µg/mL
MIC (Nakaseomyces glabratus [15]): ≥ 32 µg/mL
MIC (Nakaseomyces glabratus [16]): ≥ 32 µg/mL
MIC (Nakaseomyces glabratus [17]): 1 µg/mL (≈ 7.75 µM)
MIC (Nakaseomyces glabratus [18]): 1 µg/mL (≈ 7.75 µM)
MIC (Nakaseomyces glabratus [19]): 0.25 µg/mL (≈ 1.94 µM)
MIC (Nakaseomyces glabratus [20]): 0.03 µg/mL (≈ 0.232 µM)
